The target in data set [1] is T1, Hepatocyte growth factor receptor (Homo sapiens, UniProt P08581). Nature of the data set: Inhibition of c-Met in human MKN45 cells assessed as ERK1/2 phosphorylation at 0.1 to 3 uM after 4 hrs by Western blotting. The data set is classed as cell-based. Particulars: MKN-45. In short, it runs like this: (§1)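 Exponentially growing cells were exposed to compound for 4 h at 37 °C and lysed in SDS sample buffer. Lysates were resolved on 10% SDS-PAGE and blotted. Blots were probed for phospho- and total ERK1/2 and AKT, with GAPDH loading control, and detected by ECL.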
T1 sequence (P08581 whole entry): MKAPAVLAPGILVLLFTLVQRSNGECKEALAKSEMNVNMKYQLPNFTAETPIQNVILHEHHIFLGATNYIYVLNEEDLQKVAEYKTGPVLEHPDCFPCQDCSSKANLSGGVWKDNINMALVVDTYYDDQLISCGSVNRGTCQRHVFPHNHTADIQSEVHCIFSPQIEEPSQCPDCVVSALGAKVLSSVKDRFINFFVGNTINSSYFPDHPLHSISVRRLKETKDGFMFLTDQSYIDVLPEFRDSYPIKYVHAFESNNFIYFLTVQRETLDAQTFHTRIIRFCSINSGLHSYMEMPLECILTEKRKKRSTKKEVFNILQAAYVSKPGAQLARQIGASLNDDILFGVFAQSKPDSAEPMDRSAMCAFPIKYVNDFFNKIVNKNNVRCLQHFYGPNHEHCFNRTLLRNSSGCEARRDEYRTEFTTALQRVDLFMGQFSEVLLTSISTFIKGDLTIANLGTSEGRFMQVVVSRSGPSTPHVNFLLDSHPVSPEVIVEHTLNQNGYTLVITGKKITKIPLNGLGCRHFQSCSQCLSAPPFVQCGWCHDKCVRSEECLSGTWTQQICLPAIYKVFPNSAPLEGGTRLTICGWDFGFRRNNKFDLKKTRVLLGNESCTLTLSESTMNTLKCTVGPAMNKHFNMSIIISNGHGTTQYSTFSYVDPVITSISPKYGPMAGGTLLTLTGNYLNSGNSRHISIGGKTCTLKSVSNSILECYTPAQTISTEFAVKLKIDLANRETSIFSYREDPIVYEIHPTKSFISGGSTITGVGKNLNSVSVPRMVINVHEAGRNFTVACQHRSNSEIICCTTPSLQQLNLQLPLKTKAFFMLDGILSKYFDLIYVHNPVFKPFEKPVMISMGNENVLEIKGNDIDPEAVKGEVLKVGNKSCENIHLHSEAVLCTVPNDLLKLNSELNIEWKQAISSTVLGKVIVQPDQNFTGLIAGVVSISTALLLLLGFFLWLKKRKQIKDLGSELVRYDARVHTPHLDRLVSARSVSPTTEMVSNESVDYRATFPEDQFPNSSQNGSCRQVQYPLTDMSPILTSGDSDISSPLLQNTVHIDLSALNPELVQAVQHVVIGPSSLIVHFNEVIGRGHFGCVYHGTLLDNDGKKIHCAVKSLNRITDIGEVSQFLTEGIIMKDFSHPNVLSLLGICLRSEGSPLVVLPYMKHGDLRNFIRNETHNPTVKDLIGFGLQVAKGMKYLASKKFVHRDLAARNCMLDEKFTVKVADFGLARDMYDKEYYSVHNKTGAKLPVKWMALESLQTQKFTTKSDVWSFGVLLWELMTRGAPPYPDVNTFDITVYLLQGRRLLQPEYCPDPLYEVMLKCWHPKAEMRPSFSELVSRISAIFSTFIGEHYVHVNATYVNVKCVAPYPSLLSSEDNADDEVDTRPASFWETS

The nature of data set [2]: AUC (0 to infinity) in mouse at 20 mg/kg, po. It counts as ADME, organism-based. More on the design: dose 20 mg/kg, route oral, time infinity. Particulars: plasma. The gist of the method: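 Mice dosed orally at 20 mg/kg in DMSO/Tween 80/normal saline vehicle; plasma concentration-time profile used to derive AUC0-∞. Values are the average of three runs.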
Data set [3] addresses Proto-oncogene tyrosine-protein kinase receptor Ret (Homo sapiens, UniProt P07949). Nature of the data set: Inhibition of RET.
The target of data set [4] is T1, Hepatocyte growth factor receptor. Nature of the data set: Inhibition of c-Met in human MKN45 cells assessed as AKT phosphorylation at 0.1 to 3 uM after 4 hrs by Western blotting. The data set is classed as cell-based. Particulars: MKN-45. In short, it runs like this: as §1
In general terms: Immunoblotting shows a protein as a band on a membrane.

The subject of a further data set is BXPC-3. Nature of the data set: Antiproliferative activity against human BxPC3 cells after 72 hrs. As to conditions: BXPC-3, 72 h.
The target in data set [5] is Fibroblast growth factor receptor 1 (Homo sapiens, UniProt P11362). In words: Inhibition of FGFR1.
Chain of Fibroblast growth factor receptor 1 (P11362 whole entry): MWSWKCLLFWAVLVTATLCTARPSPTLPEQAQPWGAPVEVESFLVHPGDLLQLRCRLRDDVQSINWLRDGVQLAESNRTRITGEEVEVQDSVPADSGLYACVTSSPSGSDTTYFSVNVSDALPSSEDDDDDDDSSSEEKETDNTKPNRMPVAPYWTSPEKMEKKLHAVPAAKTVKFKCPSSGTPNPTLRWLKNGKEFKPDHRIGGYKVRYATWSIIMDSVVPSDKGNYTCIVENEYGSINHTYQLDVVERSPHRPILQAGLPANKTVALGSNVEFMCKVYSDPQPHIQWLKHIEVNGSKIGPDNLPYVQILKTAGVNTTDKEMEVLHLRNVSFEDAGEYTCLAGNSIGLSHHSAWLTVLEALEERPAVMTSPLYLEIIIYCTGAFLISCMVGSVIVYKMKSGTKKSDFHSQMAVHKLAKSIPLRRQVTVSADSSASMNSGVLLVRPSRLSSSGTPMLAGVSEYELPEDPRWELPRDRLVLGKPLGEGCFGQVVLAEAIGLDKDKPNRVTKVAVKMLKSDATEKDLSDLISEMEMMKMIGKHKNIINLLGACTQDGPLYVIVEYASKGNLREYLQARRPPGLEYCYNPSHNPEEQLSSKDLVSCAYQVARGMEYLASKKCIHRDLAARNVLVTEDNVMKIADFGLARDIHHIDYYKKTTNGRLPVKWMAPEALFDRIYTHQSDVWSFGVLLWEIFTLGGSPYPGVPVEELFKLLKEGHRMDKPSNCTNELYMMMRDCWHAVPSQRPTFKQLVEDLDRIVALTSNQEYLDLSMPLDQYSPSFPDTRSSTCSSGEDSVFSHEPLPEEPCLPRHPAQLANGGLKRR
A short description of data set [6]: Tmax in mouse at 20 mg/kg, po. As to conditions: in vivo. The data set is classed as ADME, organism-based. More on the design: dose 20 mg/kg, route oral.
Data set [7] relates to NIH3T3. In words: Antiproliferative activity against mouse NIH/3T3 cells expressing TPR-Met after 72 hrs. The data set is classed as functional, cell-based. As to conditions: NIH3T3, 72 h. In short, it runs like this: (§2)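 Cells were seeded and exposed next day to a range of compound concentrations for 72 h. Proliferation was read by sulforhodamine B or MTT assay, and IC50 derived.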

Data set [8] concerns the target Hepatocyte growth factor receptor (Mus musculus) (UniProt P16056). In words: Inhibition of TPR-c-Met phosphorylation expressed in mouse […] cells assessed as AKT phosphorylation at 0.1 to 3 uM after 4 hrs by Western blotting. The data set is classed as cell-based. The gist of the method: as §1
A further data set deals with NCI-H441. In words: Antiproliferative activity against human NCI-H441 cells after 72 hrs. As to conditions: NCI-H441, 72 h.
Data set [9] deals with Proto-oncogene tyrosine-protein kinase Src (Homo sapiens, UniProt P12931). In words: Inhibition of c-Src. In short, it runs like this:
(§3)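 ELISA on plates precoated with 20 μg/mL poly(Glu,Tyr) 4:1. Buffer: 10 μM ATP, 50 mM HEPES pH 7.4, 50 mM MgCl2, 0.5 mM MnCl2, 0.2 mM Na3VO4, 1 mM DTT, compound in 1% DMSO. Purified kinase was added and incubated 60 min at 37 °C. Phosphotyrosine was detected with PY99 then HRP anti-mouse IgG, o-phenylenediamine, A490. IC50 was taken from inhibition curves.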

For data set [10], the target named is Tyrosine-protein kinase ABL1 (Homo sapiens, UniProt P00519). In words: Inhibition of Abl. In short, it runs like this: as §3
The target of data set [11] is Hepatocyte growth factor receptor (Mus musculus) (UniProt P16056). In words: Inhibition of TPR-c-Met phosphorylation expressed in mouse BAF3 cells assessed as AKT phosphorylation at 0.1 to 3 uM after 4 hrs by Western blotting. The data set is classed as cell-based. The gist of the method: as §1
Chain of Hepatocyte growth factor receptor (Mus musculus) (P16056 whole entry): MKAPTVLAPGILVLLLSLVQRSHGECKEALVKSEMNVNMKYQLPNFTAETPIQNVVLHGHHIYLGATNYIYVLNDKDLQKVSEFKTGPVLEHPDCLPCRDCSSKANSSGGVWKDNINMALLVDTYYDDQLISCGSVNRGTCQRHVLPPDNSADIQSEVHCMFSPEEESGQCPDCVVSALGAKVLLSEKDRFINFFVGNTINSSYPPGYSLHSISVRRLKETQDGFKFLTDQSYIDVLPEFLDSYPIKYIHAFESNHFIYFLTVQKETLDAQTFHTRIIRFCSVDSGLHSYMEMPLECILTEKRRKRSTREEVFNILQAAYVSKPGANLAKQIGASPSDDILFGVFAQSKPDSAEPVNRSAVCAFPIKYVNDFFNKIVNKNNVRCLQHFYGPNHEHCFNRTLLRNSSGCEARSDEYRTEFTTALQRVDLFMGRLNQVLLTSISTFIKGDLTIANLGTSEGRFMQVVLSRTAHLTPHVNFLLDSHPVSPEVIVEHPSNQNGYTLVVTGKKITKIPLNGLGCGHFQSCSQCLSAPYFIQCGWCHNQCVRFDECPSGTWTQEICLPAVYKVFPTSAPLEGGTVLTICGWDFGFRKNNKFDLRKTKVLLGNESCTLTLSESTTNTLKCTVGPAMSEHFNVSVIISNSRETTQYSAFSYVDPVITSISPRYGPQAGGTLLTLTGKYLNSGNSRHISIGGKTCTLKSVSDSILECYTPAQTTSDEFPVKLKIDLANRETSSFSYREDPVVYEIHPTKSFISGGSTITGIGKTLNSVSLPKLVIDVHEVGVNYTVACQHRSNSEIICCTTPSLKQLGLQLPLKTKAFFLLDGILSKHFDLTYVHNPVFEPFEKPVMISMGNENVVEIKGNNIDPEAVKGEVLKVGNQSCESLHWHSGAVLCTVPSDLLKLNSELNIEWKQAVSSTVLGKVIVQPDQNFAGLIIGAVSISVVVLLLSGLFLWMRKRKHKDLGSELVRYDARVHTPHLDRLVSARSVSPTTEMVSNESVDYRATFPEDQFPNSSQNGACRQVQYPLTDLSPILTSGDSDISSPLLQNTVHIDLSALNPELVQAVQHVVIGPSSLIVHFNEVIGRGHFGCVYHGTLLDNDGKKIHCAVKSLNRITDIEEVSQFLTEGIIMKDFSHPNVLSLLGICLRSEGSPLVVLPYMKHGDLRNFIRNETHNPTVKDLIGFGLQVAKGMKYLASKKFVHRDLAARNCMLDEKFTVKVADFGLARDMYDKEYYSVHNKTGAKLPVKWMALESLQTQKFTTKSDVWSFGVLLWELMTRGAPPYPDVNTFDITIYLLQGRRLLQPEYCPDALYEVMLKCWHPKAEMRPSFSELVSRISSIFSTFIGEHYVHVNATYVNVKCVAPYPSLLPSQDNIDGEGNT
Data set [12] shares this target. In words: Inhibition of TPR-c-Met phosphorylation expressed in mouse BAF3 cells assessed as ERK1/2 phosphorylation at 0.1 to 3 uM after 4 hrs by Western blotting. It counts as cell-based. In short, it runs like this: as §1
A short description of data set [13]: Half life in mouse at 10 mg/kg, iv. The data set is classed as ADME, organism-based. More on the design: dose 10 mg/kg, route intravenous. Particulars: in vivo. The gist of the method: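 Single iv dose of 10 mg/kg to mice, vehicle DMSO/Tween 80/normal saline. Clearance and half-life were derived from plasma concentration-time data. Average of three runs.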

Another data set concerns U-87MG ATCC. Nature of the data set: Antitumor activity against human U87MG cells xenografted in nude mouse assessed as tumor growth inhibition at 50 mg/kg, ip qd for 14 days relative to control. It counts as functional, organism-based. More on the design: dose 50 mg/kg. The gist of the method:
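Tumor cells, (5-10)×10^6, were implanted sc in nude mice and grown to 700-800 mm3. Tumors were cut into 1 mm3 fragments and trocar-transplanted sc. At 100-150 mm3, mice were randomized (n = 6) to vehicle or ip dosing daily. Volumes were measured twice weekly by caliper, TV = length×width²/2. % inhibition used final-day versus day-1 change against vehicle, with Student's t test.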
In general terms: Xenograft models place foreign cells or tissue in a host animal.

For the next data set, the system named is MCF7. Nature of the data set: Antiproliferative activity against human MCF7 cells after 72 hrs. Particulars: MCF7, 72 h.
For data set [14], the system named is NIH3T3. In words: Antiproliferative activity against mouse NIH/3T3 cells after 72 hrs. The data set is classed as functional, cell-based. Particulars: NIH3T3, 72 h. In short, it runs like this:
as §2

The source of these data is ChEMBL document CHEMBL1765011, “Synthesis and c-Met kinase inhibition of 3,5-disubstituted and 3,5,7-trisubstituted quinolines: identification of 3-(4-acetylpiperazin-1-yl)-5-(3-nitrobenzylamino)-7- (trifluoromethyl)quinoline as a novel anticancer agent” (J Med Chem, 2011).

Active and inactive are the calls of the source. The calls are words filed in the database; no cut-off is given here.

Chain of Proto-oncogene tyrosine-protein kinase receptor Ret (P07949 whole entry): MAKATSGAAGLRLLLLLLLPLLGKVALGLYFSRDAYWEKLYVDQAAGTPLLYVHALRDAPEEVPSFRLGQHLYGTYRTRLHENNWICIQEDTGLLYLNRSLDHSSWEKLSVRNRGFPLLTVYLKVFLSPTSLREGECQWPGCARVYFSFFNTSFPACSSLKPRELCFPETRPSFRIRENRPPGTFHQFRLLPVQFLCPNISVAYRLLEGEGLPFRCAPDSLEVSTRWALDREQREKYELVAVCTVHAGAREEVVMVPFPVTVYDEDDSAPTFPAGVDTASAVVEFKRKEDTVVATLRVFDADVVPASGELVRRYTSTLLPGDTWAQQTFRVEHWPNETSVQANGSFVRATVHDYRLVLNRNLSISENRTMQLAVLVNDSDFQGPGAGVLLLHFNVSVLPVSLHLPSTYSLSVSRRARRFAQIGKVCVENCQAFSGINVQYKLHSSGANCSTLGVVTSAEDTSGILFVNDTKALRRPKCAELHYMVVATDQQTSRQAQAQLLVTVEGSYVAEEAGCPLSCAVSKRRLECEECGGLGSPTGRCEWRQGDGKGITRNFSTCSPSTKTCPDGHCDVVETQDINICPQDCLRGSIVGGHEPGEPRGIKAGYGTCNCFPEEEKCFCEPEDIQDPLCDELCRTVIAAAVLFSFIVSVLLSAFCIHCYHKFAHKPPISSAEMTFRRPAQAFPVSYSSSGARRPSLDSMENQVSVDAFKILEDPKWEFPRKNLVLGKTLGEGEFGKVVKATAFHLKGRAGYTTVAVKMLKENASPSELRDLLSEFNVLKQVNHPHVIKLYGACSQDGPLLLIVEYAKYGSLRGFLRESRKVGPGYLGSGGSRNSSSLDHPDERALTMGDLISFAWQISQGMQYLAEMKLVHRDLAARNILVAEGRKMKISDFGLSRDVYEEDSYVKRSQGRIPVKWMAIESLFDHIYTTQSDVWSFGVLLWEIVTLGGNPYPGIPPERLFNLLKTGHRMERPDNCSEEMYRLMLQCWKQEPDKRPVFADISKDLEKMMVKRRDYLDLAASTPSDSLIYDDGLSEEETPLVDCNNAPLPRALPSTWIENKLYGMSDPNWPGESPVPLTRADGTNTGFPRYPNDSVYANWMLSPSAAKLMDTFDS

As for `CC(=O)N1CCN(c2cnc3cc(C(F)(F)F)cc(NCc4cccc([N+](=O)[O-])c4)c3c2)CC1`, the inhibition entry (in [1]; in [4]; in data set [8]; in data set [11]; in data set [12]; with U-87MG ATCC) was “Active” in each case. In data set [2], this molecule yielded an AUC(0-inf) of 2100 ng·h/mL. Further, the IC50 in data set [3] is above 10 µM; in the data set with BXPC-3, 46 µM; in data set [5] it was above 10 µM; with NIH3T3 [7], 2000 nM; in the data set with NCI-H441, at least 50 µM; in data set [9] it was above 10 µM. Further, the IC50 in data set [10] is above 10 µM; in the data set with MCF7 it was 16 µM; in the data set on NIH3T3 [14], at least 50 µM. Further, the Tmax in [6] was 3 h. Further, the half-life in data set [13] was 195 min.

One may read the AUC(0-inf) as the area under the concentration-time curve extrapolated to infinity. By IC50 is commonly meant the concentration that gives 50% inhibition. The low end stands for greater potency in that assay, the high end for weaker potency in that assay. In general, Tmax refers to the time from dosing to the highest level. The term half-life denotes the time in which the quantity being followed falls by half. A lower half-life goes with fast loss.
